From ChEMBL document CHEMBL5653631, “A Potent and Selective ULK1 Inhibitor Suppresses Autophagy and Sensitizes Cancer Cells to Nutrient Stress” (iScience, 2018) come the findings set out here.

Experiment [1] addresses T1, Interleukin-1 receptor-associated kinase 4 (Homo sapiens) (UniProt Q9NWZ3).
T1 sequence (whole entry): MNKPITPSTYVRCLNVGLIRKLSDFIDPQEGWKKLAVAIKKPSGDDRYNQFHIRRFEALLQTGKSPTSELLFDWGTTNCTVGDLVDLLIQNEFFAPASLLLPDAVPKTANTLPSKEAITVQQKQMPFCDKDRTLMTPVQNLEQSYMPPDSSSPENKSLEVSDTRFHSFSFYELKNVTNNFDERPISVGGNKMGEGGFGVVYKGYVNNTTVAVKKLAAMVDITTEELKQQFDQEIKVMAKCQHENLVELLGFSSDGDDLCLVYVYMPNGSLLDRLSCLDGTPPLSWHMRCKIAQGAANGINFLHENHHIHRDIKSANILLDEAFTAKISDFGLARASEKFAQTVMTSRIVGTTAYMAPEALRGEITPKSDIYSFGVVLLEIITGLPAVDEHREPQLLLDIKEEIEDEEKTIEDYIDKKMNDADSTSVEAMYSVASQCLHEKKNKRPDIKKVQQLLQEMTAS
In words: Inhibition of human recombinant IRAK4 at 40 nM in presence of ATP by radiometric assay relative to control.

Experiment [2] has as its target Serine/threonine-protein kinase N2 (Homo sapiens) (UniProt Q16513). As to the kind of experiment: Inhibition of human recombinant PKN2 at 40 nM in presence of ATP by radiometric assay relative to control.
For experiment [3], the target named is Homeodomain-interacting protein kinase 3 (Homo sapiens) (UniProt Q9H422). As to the kind of experiment: Inhibition of human recombinant HIPK3 at 40 nM in presence of ATP by radiometric assay relative to control.
Experiment [4] has as its target Mitogen-activated protein kinase kinase kinase 10 (Homo sapiens) (UniProt Q02779). In words: Inhibition of human recombinant MLK2 at 500 nM in presence of ATP by radiometric assay relative to control.
The target of experiment [5] is T2, Serine/threonine-protein kinase 17A (Homo sapiens) (UniProt Q9UEE5).
T2 sequence (whole entry): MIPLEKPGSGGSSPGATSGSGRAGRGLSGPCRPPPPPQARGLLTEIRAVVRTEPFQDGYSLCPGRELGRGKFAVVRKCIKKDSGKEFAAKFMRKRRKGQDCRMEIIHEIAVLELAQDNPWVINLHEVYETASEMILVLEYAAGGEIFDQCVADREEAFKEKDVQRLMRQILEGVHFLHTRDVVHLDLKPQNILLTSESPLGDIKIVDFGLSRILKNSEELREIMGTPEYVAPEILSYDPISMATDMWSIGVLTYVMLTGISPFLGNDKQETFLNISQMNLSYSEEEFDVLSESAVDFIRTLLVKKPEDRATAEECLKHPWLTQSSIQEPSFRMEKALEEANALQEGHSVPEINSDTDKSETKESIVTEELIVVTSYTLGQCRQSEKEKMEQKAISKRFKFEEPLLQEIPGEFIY
In words: Inhibition of human recombinant DRAK1 at 500 nM in presence of ATP by radiometric assay relative to control.

In experiment [6] the target is Serine/threonine-protein kinase WNK3 (Homo sapiens) (UniProt Q9BYP7). As to the kind of experiment: Inhibition of human recombinant Wnk3 at 500 nM related to control ULK1.
For experiment [7], the target named is Mitogen-activated protein kinase kinase kinase kinase 1 (Homo sapiens) (UniProt Q92918). In words: Inhibition of human recombinant HPK1 at 500 nM related to control ULK1.
For experiment [8], the target named is Cyclin-dependent kinase 7 (Homo sapiens) (UniProt P50613). As to the kind of experiment: Inhibition of human recombinant CDK7 at 500 nM related to control ULK1.
Experiment [9] deals with Glycogen synthase kinase-3 beta (Homo sapiens) (UniProt P49841). In words: Inhibition of human recombinant GSK3B at 15 nM related to control ULK1.
For experiment [10], the target named is Serine/threonine-protein kinase PLK2 (Homo sapiens) (UniProt Q9NYY3). As to the kind of experiment: Inhibition of human recombinant PLK2 at 15 nM in presence of ATP by radiometric assay relative to control.
Experiment [11] has as its target T3, Serine/threonine-protein kinase ICK (Homo sapiens) (UniProt Q9UPZ9).
T3 sequence (whole entry): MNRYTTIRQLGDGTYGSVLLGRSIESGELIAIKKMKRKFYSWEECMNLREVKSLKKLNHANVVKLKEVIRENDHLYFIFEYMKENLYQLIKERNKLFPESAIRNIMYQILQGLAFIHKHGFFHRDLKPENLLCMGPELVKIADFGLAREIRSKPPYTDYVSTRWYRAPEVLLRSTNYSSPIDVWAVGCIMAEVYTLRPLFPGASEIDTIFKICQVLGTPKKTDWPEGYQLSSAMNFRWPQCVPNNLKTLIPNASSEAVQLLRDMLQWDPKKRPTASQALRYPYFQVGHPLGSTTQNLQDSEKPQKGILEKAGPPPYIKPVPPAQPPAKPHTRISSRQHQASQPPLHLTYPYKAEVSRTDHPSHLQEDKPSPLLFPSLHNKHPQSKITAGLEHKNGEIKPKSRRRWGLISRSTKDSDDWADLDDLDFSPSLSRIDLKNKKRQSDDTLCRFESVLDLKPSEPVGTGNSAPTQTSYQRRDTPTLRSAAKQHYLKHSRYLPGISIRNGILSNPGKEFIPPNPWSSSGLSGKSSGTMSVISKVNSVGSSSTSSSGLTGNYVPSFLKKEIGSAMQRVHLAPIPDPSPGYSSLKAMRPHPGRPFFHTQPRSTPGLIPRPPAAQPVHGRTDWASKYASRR
In words: Inhibition of human recombinant ICK at 15 nM related to control ULK1.

The target of experiment [12] is 5'-AMP-activated protein kinase catalytic subunit alpha-1 (Homo sapiens) (UniProt Q13131). As to the kind of experiment: Inhibition of human recombinant AMPKa1 at 15 nM related to control ULK1. An outline of the steps:
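Panel of 327 recombinant human kinases, each assayed in vitro by radiometric activity assay in duplicate at a single inhibitor concentration per compound, chosen with reference to its ULK1 inhibition. Activity remaining was expressed as percent of vehicle control, and percent inhibition was calculated as 100 minus percent activity remaining.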

Experiment [13] concerns the target T4, Testis-specific serine/threonine-protein kinase 4 (Homo sapiens) (UniProt Q6SA08).
T4 sequence (whole entry): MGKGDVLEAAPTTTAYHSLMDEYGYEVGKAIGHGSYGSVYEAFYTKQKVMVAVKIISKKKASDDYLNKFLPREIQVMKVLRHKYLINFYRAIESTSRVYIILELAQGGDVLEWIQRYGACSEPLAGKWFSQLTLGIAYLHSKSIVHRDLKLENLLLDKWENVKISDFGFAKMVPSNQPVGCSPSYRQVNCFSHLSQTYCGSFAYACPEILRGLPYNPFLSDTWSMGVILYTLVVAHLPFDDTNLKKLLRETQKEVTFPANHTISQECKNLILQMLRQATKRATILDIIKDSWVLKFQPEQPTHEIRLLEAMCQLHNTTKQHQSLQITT
In words: Inhibition of human recombinant TSSK4 at 15 nM related to control ULK1.

Sequence of Cyclin-dependent kinase 7 (Homo sapiens) (P50613 whole entry): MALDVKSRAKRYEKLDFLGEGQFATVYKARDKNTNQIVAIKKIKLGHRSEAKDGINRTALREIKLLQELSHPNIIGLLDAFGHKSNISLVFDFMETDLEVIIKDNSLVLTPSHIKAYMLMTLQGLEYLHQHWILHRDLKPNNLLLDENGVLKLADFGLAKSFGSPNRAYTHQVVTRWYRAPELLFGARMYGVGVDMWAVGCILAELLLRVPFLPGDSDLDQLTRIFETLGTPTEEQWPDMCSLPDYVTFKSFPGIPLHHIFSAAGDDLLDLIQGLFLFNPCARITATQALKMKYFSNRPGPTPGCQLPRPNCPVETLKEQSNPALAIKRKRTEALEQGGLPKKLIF
Sequence of Homeodomain-interacting protein kinase 3 (Homo sapiens) (Q9H422 whole entry, looked up): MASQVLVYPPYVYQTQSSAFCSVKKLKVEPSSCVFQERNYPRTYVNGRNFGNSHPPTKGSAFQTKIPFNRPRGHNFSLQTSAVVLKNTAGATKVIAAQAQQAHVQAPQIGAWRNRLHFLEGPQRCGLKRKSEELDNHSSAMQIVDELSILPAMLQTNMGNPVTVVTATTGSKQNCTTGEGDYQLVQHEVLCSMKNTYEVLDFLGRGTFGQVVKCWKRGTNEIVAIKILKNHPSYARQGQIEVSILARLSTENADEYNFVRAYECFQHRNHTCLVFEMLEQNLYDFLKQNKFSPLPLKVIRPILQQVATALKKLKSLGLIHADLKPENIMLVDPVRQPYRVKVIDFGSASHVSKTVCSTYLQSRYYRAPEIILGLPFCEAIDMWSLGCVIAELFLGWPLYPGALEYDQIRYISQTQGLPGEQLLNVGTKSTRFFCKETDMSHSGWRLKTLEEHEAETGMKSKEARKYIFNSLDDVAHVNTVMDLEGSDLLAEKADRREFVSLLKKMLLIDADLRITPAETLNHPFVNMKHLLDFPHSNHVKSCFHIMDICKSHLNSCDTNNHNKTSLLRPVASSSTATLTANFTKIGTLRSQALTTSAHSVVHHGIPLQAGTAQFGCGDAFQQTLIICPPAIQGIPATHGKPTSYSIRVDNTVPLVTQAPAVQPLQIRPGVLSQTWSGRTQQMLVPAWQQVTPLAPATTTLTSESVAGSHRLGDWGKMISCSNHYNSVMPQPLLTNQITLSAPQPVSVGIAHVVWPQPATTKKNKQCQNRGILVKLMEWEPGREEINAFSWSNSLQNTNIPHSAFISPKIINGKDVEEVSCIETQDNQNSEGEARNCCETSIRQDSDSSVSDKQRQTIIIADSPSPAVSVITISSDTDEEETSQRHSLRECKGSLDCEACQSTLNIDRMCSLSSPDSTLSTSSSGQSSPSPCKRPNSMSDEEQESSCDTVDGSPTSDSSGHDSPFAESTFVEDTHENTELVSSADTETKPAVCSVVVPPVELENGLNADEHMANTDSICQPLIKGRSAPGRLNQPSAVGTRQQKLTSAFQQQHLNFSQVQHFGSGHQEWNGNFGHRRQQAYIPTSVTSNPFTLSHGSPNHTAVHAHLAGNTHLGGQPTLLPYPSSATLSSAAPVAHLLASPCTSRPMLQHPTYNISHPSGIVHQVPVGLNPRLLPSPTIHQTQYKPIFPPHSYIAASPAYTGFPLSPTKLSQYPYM
Sequence of Serine/threonine-protein kinase WNK3 (Homo sapiens) (Q9BYP7 whole entry): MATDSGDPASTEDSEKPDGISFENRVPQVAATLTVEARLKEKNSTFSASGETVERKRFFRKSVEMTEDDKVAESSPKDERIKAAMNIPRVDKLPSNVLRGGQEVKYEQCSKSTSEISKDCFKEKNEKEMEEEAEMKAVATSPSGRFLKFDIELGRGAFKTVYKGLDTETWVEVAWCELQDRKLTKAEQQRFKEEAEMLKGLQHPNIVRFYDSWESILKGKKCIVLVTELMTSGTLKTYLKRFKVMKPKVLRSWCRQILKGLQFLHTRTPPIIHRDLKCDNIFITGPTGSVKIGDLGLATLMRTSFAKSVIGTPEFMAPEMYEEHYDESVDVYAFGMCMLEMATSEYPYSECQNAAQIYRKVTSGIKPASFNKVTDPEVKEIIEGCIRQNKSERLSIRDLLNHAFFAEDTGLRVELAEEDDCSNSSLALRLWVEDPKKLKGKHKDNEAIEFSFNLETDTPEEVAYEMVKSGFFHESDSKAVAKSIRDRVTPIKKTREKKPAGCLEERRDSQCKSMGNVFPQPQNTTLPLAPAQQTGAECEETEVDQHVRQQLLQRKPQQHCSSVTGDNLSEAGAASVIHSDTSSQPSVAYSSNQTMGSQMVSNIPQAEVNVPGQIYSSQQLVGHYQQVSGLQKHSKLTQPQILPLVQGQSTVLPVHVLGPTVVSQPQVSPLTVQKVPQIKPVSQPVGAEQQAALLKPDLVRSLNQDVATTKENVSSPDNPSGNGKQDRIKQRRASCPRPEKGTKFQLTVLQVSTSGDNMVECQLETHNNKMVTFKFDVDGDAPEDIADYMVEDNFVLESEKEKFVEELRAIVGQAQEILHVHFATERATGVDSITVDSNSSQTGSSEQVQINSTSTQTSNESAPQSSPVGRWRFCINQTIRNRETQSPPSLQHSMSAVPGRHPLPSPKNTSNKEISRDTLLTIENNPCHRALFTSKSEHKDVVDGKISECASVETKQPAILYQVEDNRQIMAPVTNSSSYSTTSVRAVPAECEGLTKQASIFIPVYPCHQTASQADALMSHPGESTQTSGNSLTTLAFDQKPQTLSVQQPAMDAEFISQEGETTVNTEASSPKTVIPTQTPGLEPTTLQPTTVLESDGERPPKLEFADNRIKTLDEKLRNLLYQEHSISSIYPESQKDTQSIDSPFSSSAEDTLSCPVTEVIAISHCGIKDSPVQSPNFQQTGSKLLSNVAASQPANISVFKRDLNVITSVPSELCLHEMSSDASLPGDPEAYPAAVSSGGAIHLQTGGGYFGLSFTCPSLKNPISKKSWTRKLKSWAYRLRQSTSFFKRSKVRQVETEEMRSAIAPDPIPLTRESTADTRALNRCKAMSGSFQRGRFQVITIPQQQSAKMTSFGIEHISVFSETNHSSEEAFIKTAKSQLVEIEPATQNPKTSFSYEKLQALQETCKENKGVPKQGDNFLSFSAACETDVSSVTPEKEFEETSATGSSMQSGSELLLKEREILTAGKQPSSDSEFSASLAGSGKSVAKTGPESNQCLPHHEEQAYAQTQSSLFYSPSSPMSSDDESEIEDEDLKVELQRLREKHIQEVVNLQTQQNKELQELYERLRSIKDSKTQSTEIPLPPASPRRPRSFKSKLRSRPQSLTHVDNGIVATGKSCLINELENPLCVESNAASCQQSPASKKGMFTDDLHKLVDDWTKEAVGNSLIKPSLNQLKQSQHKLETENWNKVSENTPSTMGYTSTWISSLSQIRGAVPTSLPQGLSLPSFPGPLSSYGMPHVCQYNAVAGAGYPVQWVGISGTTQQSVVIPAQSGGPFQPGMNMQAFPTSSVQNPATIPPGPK
Sequence of Mitogen-activated protein kinase kinase kinase kinase 1 (Homo sapiens) (Q92918 whole entry, looked up): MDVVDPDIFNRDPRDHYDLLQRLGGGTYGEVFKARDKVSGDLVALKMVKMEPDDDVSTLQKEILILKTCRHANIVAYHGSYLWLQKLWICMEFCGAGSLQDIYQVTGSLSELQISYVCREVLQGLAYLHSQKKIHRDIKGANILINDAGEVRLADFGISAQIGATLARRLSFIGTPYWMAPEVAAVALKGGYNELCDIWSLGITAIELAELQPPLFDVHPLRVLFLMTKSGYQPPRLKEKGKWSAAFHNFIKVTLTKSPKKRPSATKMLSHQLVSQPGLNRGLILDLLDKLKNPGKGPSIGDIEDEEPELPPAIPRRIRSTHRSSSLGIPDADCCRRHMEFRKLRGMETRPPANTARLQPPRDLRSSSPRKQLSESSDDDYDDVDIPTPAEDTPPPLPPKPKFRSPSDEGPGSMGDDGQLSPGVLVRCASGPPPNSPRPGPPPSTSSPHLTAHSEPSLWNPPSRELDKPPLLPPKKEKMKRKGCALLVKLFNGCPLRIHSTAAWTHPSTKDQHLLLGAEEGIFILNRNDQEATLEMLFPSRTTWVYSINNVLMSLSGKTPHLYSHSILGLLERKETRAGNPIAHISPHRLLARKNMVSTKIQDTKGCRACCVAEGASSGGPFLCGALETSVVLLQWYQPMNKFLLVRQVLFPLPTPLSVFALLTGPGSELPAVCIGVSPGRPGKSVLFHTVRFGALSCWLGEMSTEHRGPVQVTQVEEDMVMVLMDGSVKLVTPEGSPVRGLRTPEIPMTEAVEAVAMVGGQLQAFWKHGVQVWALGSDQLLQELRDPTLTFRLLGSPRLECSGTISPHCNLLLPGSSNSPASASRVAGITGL
Sequence of 5'-AMP-activated protein kinase catalytic subunit alpha-1 (Homo sapiens) (Q13131 whole entry, looked up): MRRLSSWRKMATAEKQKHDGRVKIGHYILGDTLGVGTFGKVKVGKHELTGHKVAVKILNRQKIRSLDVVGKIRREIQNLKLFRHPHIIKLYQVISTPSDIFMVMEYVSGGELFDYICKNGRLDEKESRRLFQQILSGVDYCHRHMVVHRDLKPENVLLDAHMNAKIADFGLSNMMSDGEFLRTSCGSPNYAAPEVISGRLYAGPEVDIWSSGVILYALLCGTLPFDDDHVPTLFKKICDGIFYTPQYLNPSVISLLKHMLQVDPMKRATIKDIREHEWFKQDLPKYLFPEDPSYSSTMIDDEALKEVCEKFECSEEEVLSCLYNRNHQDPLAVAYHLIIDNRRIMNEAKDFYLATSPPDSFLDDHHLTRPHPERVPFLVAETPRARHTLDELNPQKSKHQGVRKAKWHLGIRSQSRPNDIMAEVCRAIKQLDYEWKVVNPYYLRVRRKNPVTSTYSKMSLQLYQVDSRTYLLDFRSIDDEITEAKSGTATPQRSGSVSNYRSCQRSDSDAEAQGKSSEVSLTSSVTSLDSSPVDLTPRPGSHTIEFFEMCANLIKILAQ

As to `O=C(N[C@@H](C1CC1)C(F)(F)F)c1cc(-c2cnn3cc(-c4ccc(F)cc4)cnc23)cs1`, the inhibition in [1] amounted to 0%; in [2], 0%; in [3], 5%.
As for `CNC(=O)c1ccccc1Oc1nc(Nc2cc(OC)c(OC)c(OC)c2)ncc1Br`, the inhibition in [4] amounted to 70%; in experiment [5], 0%. Further, the fold change (FC) was determined as 0.08 in experiment [6], 0.43 in experiment [7] and 0.39 in experiment [8].
Take `CC(C)[C@H](NC(=O)c1cc(-c2cnn3cc(-c4ccc(OCCN5CCCCC5)cc4)cnc23)cs1)C(F)(F)F`: the fold change (FC) in experiment [9] worked out at 0.13; in [11], 0; in experiment [12] it was 0.66; in experiment [13], 0. Besides, the inhibition in [10] was determined as 4%.
